Results as given in ChEMBL document CHEMBL3596173, “Structural Requirements for CNS Active Opioid Glycopeptides” (J Med Chem, 2015).
Non-standard residues stand in square brackets, D forms with d. Residues, ends and D or L forms follow the SMILES beside them. *: point of attachment. βGlc = OC[C@H]1O[C@@H](*)[C@H](O)[C@@H](O)[C@@H]1O; Aib = CC(C)(N)C(=O)O

Columns and labels:
Assay type in all cases: cell-based
[1] = target: T1, Delta-type opioid receptor (Homo sapiens, UniProt P41143); assay: Displacement of [3H]-naltrindole from human delta opioid receptor expressed in CHO cells after 3 hrs by scintillation counting analysis
T1 sequence (P41143 whole entry): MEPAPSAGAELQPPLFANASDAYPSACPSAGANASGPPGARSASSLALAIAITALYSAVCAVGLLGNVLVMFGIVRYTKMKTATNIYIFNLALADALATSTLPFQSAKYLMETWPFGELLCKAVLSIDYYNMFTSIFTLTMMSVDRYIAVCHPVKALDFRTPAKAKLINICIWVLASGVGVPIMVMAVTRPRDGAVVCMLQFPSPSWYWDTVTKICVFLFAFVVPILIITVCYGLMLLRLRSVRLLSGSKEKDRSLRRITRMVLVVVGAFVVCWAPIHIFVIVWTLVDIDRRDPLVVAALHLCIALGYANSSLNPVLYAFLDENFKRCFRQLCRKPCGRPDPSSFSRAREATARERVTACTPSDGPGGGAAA
Outline: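 Binding used CHO-cell membranes bearing human δ receptor and 0.2 nM (final) [3H]naltrindole, incubated 3 h at 25 °C in 50 mM Tris-HCl pH 7.5. Nonspecific binding was defined with 100 μM naloxone. Samples were glass-fiber filtered, washed with cold buffer and scintillation counted. IC50 came from a log-probit least-squares fit and was converted to Ki as IC50/(1+S).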

[2] = target: Mu-type opioid receptor (Homo sapiens, UniProt P35372); assay: Displacement of [3H]-DAMGO from human mu opioid receptor expressed in CHO cells after 60 mins by scintillation counting analysis
Mu-type opioid receptor, sequence (P35372 whole entry): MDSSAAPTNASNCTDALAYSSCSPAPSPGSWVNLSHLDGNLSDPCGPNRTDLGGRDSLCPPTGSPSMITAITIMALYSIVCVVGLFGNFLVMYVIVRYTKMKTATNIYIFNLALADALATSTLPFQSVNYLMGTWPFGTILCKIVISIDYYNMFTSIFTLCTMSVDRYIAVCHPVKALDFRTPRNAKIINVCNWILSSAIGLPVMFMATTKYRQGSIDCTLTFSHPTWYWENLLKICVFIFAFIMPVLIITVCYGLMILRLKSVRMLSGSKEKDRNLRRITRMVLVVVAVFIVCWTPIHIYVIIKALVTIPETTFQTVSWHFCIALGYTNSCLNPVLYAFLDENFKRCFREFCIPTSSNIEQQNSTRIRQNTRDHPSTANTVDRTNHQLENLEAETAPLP
Outline: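 Membranes from CHO cells stably expressing human μ receptor were incubated with 0.25 nM (final) [3H]DAMGO in 50 mM Tris-HCl pH 7.5 for 60 min at 25 °C. Bound radioligand was separated by glass-fiber filtration with cold buffer washes and counted by scintillation. IC50 came from a least-squares log-probit fit, and Ki from IC50/(1+S).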

[3] = target: Kappa-type opioid receptor (Homo sapiens, UniProt P41145); assay: Displacement of [3H]-U69593 from human kappa opioid receptor expressed in CHO cells after 60 mins by scintillation counting analysis
Kappa-type opioid receptor, sequence (P41145 whole entry): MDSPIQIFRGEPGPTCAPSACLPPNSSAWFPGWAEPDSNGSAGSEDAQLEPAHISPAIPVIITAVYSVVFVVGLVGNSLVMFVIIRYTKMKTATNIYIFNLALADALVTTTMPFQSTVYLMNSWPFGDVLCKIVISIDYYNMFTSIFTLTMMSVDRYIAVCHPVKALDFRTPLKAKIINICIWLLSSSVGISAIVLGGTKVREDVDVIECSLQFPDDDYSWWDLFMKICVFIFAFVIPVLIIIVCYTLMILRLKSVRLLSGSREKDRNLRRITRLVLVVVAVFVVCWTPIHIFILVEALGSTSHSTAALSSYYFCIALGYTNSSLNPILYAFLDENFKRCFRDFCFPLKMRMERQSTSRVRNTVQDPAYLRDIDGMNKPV
Outline: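 Human κ receptor stably expressed in CHO cells was used as a membrane prep. It was incubated with 1 nM (final) [3H]U69,593 for 60 min at 25 °C in 50 mM Tris-HCl pH 7.5, with 10 μM naloxone defining nonspecific binding. Samples were filtered through glass-fiber filters presoaked ≥30 min in 0.1% polyethylenimine, washed cold and scintillation counted. Ki was derived from a log-probit IC50 via IC50/(1+S).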

[4] = target: T1, Delta-type opioid receptor; assay: Displacement of [3H]-naltrindole from human delta opioid receptor expressed in CHO cells at 10 uM after 3 hrs by scintillation counting analysis relative to control

| Structure (SMILES) | Ki [1] [nM] | Ki [2] [nM] | Ki [3] [nM] | Activity [4] [%] | Ki ([1]; cho) [nM] | Ki ([2]; cho) [nM] | Ki ([3]; cho) [nM] |
| --- | --- | --- | --- | --- | --- | --- | --- |
| CC(C)C[C@H](NC(=O)[C@H](CO[C@@H]1O[C@H](CO)[C@@H](O)[C@H](O)[C@H]1O)NC(=O)[C@H](CCCCN)NC(=O)[C@H](CC(C)C)NC(=O)[C@H](C)NC(=O)[C@H](CCCCN)NC(=O)[C@H](CCC(=O)O)NC(=O)C(C)(C)NC(=O)[C@H](CC(C)C)NC(=O)[C@H](CC(N)=O)NC(=O)CNC(=O)[C@H](CC(C)C)NC(=O)[C@H](Cc1ccccc1)NC(=O)CNC(=O)[C@@H](NC(=O)[C@@H](N)Cc1ccc(O)cc1)[C@@H](C)O)C(N)=O (H-YTGFLGNL[Aib]EKALKS(βGlc)L-NH2) | 31 | 26 | 14 |  |  |  |  |
| CC(C)C[C@H](NC(=O)[C@H](CO[C@@H]1O[C@H](CO)[C@@H](O)[C@H](O)[C@H]1O)NC(=O)[C@H](CCCCN)NC(=O)[C@H](CC(C)C)NC(=O)[C@H](C)NC(=O)[C@H](CCCCN)NC(=O)[C@H](CCC(=O)O)NC(=O)C(C)(C)NC(=O)[C@H](CC(C)C)NC(=O)[C@H](CC(N)=O)NC(=O)[C@@H]1CCCN1C(=O)CNC(=O)[C@H](Cc1ccccc1)N(C)C(=O)CNC(=O)[C@@H](C)NC(=O)[C@@H](N)Cc1ccc(O)cc1)C(N)=O | 840 | 3.2 | 45 |  |  |  |  |
| CC(C)C[C@H](NC(=O)[C@H](CO[C@@H]1O[C@H](CO)[C@@H](O)[C@H](O)[C@H]1O)NC(=O)[C@H](CCCCN)NC(=O)[C@H](CC(C)C)NC(=O)[C@H](C)NC(=O)[C@H](CCCCN)NC(=O)[C@H](CCC(=O)O)NC(=O)C(C)(C)NC(=O)[C@H](CC(C)C)NC(=O)[C@H](CC(N)=O)NC(=O)CNC(=O)CNC(=O)[C@H](Cc1ccccc1)N(C)C(=O)CNC(=O)[C@@H](C)NC(=O)[C@@H](N)Cc1ccc(O)cc1)C(N)=O | 1500 | 2.8 | 59 |  |  |  |  |
| CC(C)C[C@H](NC(=O)[C@H](CO[C@@H]1O[C@H](CO)[C@@H](O)[C@H](O)[C@H]1O)NC(=O)[C@H](CCCCN)NC(=O)[C@H](CC(C)C)NC(=O)[C@H](C)NC(=O)[C@H](CCCCN)NC(=O)[C@H](CCC(=O)O)NC(=O)C(C)(C)NC(=O)[C@H](CC(C)C)NC(=O)[C@H](CC(N)=O)NC(=O)CCNC(=O)[C@H](Cc1ccccc1)N(C)C(=O)CNC(=O)[C@@H](C)NC(=O)[C@@H](N)Cc1ccc(O)cc1)C(N)=O | 1400 | 4.8 | 200 |  |  |  |  |
| CC(C)C[C@H](NC(=O)[C@H](CO[C@@H]1O[C@H](CO)[C@@H](O)[C@H](O)[C@H]1O)NC(=O)[C@H](CCCCN)NC(=O)[C@H](CC(C)C)NC(=O)[C@H](C)NC(=O)[C@H](CCCCN)NC(=O)[C@H](CCC(=O)O)NC(=O)C(C)(C)NC(=O)[C@H](CC(C)C)NC(=O)[C@H](CC(N)=O)NC(=O)[C@@H]1CCCN1C(=O)[C@H](Cc1ccccc1)N(C)C(=O)CNC(=O)[C@@H](C)NC(=O)[C@@H](N)Cc1ccc(O)cc1)C(N)=O |  | 8.8 | 340 | 31 |  |  |  |
| CC(C)C[C@H](NC(=O)[C@H](CO[C@@H]1O[C@H](CO)[C@@H](O)[C@H](O)[C@H]1O)NC(=O)[C@H](CCCCN)NC(=O)[C@H](CC(C)C)NC(=O)[C@H](C)NC(=O)[C@H](CCCCN)NC(=O)[C@H](CCC(=O)O)NC(=O)C(C)(C)NC(=O)[C@H](CC(C)C)NC(=O)[C@H](CC(N)=O)NC(=O)[C@@H]1CCCN1C(=O)CCNC(=O)[C@H](Cc1ccccc1)N(C)C(=O)CNC(=O)[C@@H](C)NC(=O)[C@@H](N)Cc1ccc(O)cc1)C(N)=O | 1200 | 5.6 | 100 |  |  |  |  |
| CC(C)C[C@H](NC(=O)[C@H](CO[C@@H]1O[C@H](CO)[C@@H](O)[C@H](O)[C@H]1O)NC(=O)[C@H](CCCCN)NC(=O)[C@H](CC(C)C)NC(=O)[C@H](C)NC(=O)[C@H](CCCCN)NC(=O)[C@H](CCCCN)NC(=O)C(C)(C)NC(=O)[C@H](CC(C)C)NC(=O)[C@H](CC(N)=O)NC(=O)CNC(=O)CNC(=O)[C@H](Cc1ccccc1)N(C)C(=O)CNC(=O)[C@@H](C)NC(=O)[C@@H](N)Cc1ccc(O)cc1)C(N)=O |  | 21 | 430 | 0 |  |  |  |
| CC(C)C[C@H](NC(=O)[C@H](CO[C@@H]1O[C@H](CO)[C@@H](O)[C@H](O)[C@H]1O)NC(=O)[C@H](CCCCN)NC(=O)[C@H](CC(C)C)NC(=O)[C@H](C)NC(=O)[C@H](CCCCN)NC(=O)[C@H](CCC(=O)O)NC(=O)C(C)(C)NC(=O)[C@H](CC(C)C)NC(=O)[C@H](CC(N)=O)NC(=O)[C@H](C)NC(=O)[C@H](CC(C)C)NC(=O)[C@H](Cc1ccccc1)NC(=O)CNC(=O)[C@@H](NC(=O)[C@@H](N)Cc1ccc(O)cc1)[C@@H](C)O)C(N)=O (H-YTGFLANL[Aib]EKALKS(βGlc)L-NH2) | 21 | 39 | 9.7 |  |  |  |  |
| CC(C)C[C@H](NC(=O)[C@H](CO[C@@H]1O[C@H](CO)[C@@H](O)[C@H](O)[C@H]1O)NC(=O)[C@H](CC(N)=O)NC(=O)[C@H](CC(C)C)NC(=O)[C@H](C)NC(=O)[C@H](CC(N)=O)NC(=O)[C@H](CC(N)=O)NC(=O)C(C)(C)NC(=O)[C@H](CC(C)C)NC(=O)[C@H](CC(N)=O)NC(=O)CNC(=O)CNC(=O)[C@H](Cc1ccccc1)N(C)C(=O)CNC(=O)[C@@H](C)NC(=O)[C@@H](N)Cc1ccc(O)cc1)C(N)=O |  | 5.2 | 340 | 22 |  |  |  |
| CC(C)C[C@H](NC(=O)[C@H](CO[C@@H]1O[C@H](CO)[C@@H](O)[C@H](O)[C@H]1O)NC(=O)[C@H](CCCCN)NC(=O)[C@H](CC(C)C)NC(=O)[C@H](C)NC(=O)[C@H](CCCCN)NC(=O)[C@H](CCC(=O)O)NC(=O)C(C)(C)NC(=O)[C@H](CC(C)C)NC(=O)[C@H](CC(N)=O)NC(=O)[C@@H]1CCCN1C(=O)[C@@H]1CCCN1C(=O)[C@H](Cc1ccccc1)N(C)C(=O)CNC(=O)[C@@H](C)NC(=O)[C@@H](N)Cc1ccc(O)cc1)C(N)=O | 2300 | 15 | 19 |  |  |  |  |
| CC(C)C[C@H](NC(=O)[C@H](CO[C@@H]1O[C@H](CO)[C@@H](O)[C@H](O)[C@H]1O)NC(=O)[C@H](CCCCN)NC(=O)[C@H](CC(C)C)NC(=O)[C@H](C)NC(=O)[C@H](CC(N)=O)NC(=O)[C@H](CCCCN)NC(=O)C(C)(C)NC(=O)[C@H](CC(C)C)NC(=O)[C@H](CC(N)=O)NC(=O)CNC(=O)CNC(=O)[C@H](Cc1ccccc1)N(C)C(=O)CNC(=O)[C@@H](C)NC(=O)[C@@H](N)Cc1ccc(O)cc1)C(N)=O | 430 | 0.24 | 11 |  |  |  |  |
| CC(C)C[C@H](NC(=O)[C@H](CO[C@@H]1O[C@H](CO)[C@@H](O)[C@H](O)[C@H]1O)NC(=O)[C@H](CCCCN)NC(=O)[C@H](CC(C)C)NC(=O)[C@H](C)NC(=O)[C@H](CCCCN)NC(=O)[C@H](CCC(=O)O)NC(=O)C(C)(C)NC(=O)[C@H](CC(C)C)NC(=O)[C@H](CC(N)=O)NC(=O)[C@H]1CCCN1C(=O)[C@H](CC(C)C)NC(=O)[C@H](Cc1ccccc1)NC(=O)CNC(=O)[C@@H](NC(=O)[C@@H](N)Cc1ccc(O)cc1)[C@@H](C)O)C(N)=O |  |  |  |  | 73 | 27 | 78 |
